The text below walks through data of PubChem BioAssay AID623869 (Vanderbilt High Throughput Screening Facility, 2012).

About 75 (4%) of roughly 2,100 compounds were called active.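 Rule for the calls: active = calcium fluorescence trace judged by eye to show a response, as agonist, enhancer of the glutamate response, or inhibitor; inactive = trace judged by eye to show no response.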 The list comes from a sample in which actives are over-represented; it also holds similar structures and randomly drawn compounds.

Metabotropic glutamate receptor 8 (Rattus norvegicus), sequence (P70579 whole entry, looked up): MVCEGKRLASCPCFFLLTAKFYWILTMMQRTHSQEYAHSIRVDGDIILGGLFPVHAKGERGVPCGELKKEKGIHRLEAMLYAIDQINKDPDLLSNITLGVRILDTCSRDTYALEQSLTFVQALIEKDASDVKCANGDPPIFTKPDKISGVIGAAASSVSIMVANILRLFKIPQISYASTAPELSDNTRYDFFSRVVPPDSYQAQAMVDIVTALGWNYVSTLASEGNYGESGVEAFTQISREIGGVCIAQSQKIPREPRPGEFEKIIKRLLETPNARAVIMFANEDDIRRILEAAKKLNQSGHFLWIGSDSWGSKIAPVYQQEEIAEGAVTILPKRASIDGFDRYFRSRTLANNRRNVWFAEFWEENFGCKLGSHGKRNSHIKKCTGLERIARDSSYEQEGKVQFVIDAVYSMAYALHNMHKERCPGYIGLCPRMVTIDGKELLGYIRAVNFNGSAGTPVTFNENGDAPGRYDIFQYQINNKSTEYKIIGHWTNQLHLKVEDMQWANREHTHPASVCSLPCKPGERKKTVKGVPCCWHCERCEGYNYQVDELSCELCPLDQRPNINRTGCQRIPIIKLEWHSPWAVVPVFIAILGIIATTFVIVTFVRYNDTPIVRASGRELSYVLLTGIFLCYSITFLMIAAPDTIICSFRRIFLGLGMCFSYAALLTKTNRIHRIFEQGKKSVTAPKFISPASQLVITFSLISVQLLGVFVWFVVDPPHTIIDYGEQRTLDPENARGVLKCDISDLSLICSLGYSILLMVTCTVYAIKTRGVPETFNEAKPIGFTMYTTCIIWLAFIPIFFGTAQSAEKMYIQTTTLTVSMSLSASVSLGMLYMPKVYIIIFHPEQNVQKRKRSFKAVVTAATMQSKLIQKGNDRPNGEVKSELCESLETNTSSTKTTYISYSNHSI

The assay concerns the target Metabotropic glutamate receptor 8 (Rattus norvegicus) (UniProt P70579). Description: rat mGlu8 modulation via Gqi9 calcium signal, confirmation, counter-screen for GIRK activator project, cell-based, HEK293 rmGlu8, Gqi9 chimera, Fluo-4 calcium (AID 623869). The following applies: HEK293 rmGlu8/Gqi9 calcium flux, Fluo-4 fluorescence; glutamate at EC20 added after compound. The method, boiled down:
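system = HEK-293 cells stably expressing rat mGlu8, plus transient chimeric Gqi9 | measured by = Fluo-4 calcium fluorescence, 1 Hz | timing = compound pre-exposure 4 min, post-glutamate read 2 min | measure = F/F0 fluorescence traces judged visually for each well | medium = HEPES-buffered HBSS at pH 7.4 | doses = single compound addition from 20 µM solution, 0.2% DMSO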
Regarding `COC(=O)c1sc(NC(=S)NC(=O)c2ccccc2Cl)nc1C`, the outcome is “inactive; 0”. For the compound `O=c1c2ccc(Cl)cc2nc(-c2cccc(C(F)(F)F)c2)n1O`, the outcome is “inactive; 3”. For the compound `Cc1cccc(NC(=S)NC(=O)c2ccco2)n1`, the outcome is “inactive; 0”. On to `Cc1ccc(C)c(NC(=S)NNC(=O)c2csc3c2CCC(C)C3)c1` (stereo not drawn), for which the outcome is “inactive; 0”. Regarding `COc1ccc(CN(CCC#N)C(=S)NC(=O)c2ccccc2)cc1`, the outcome is “inactive; 0”.

In the case of `C/C(=N\NC(=O)c1ccccc1O)c1ccc(Br)s1`, the outcome was “inactive; 0”. In the case of `O=C(Nc1nnc(-c2ccccc2Cl)o1)c1ccc(S(=O)(=O)N2CCCCCC2)cc1`, the outcome is “inactive; 3”. On to `O=C(NC(=S)N1CCN(Cc2ccc3c(c2)OCO3)CC1)c1cccc(Br)c1`, for which the outcome was “inactive; 0”. In the case of `CCc1ccc(Nc2nc3ccccc3c(=O)s2)cc1`, the outcome is “inactive; 0”. As for `O=C1Nc2ccccc2C12OCC1(CO2)COC2(OC1)C(=O)Nc1ccccc12` (stereo not drawn), the outcome was “active; 2”. Consider `Cc1[nH]n(-c2ccc(Cl)cc2)c(=O)c1/C=N/c1nnc(-c2ccccc2)s1`, for which the outcome is “inactive; 0”. The same measure for `C/C(=N/NC(=O)c1cc(Cl)ccc1O)C12CC3CC(CC(C3)C1)C2`: “active; 1”; for `O=C(COc1ccccc1)NC(=S)Nc1cccc([N+](=O)[O-])c1`: “inactive; 0”; for `O=C(Nc1nnc(-c2ccc(Cl)cc2)o1)c1nc2ccccc2s1`: “inactive; 0”. Under `O=C1NC(=S)S/C1=C\c1ccc(SCc2ccccc2)o1` stands “inactive; 0”; under `CCOC(=O)Cc1csc(NC(=S)NC(=O)c2ccccc2C)n1`, “inactive; 0”. With `CC(C)(C)c1ccc(C(=O)NC(=S)Nc2nc3c(s2)CCCC3)cc1`, the outcome was “active; 2”. Regarding `S=C(Nc1ccccc1Cl)Nc1ccc(Cl)cc1Cl`, the outcome was “inactive; 0”. On to `O=C1CC(C(F)(F)C(F)(F)C(F)(F)F)=Nc2ccccc2N1`, for which the outcome was “inactive; 0”.

For `COc1ccccc1C(=O)NNC(=S)NC(=O)c1ccco1`, the outcome is “inactive; 4”. `FC(F)(F)Oc1ccc(NC(=S)NCc2ccccc2)cc1`: the outcome was “inactive; 4”. As to `CCc1cc2cccc(C)c2nc1SCC(=O)c1ccc(NC(C)=O)cc1`, the outcome was “inactive; 0”. Under `O=c1c(-c2ccccc2)nc(-c2ccccc2)cn1O` stands “inactive; 0”; under `O=C(NC(=S)Nc1ccccc1N1CCOCC1)c1ccco1`, “inactive; 0”. With `O=C(NC(=S)N1CCCc2ccccc21)c1ccc([N+](=O)[O-])cc1`, the outcome was “inactive; 0”.

Consider `CSc1ccccc1NC(=O)Nc1ccc(Cl)cc1`, for which the outcome is “inactive; 0”. `Cc1ccc(C(=O)NNc2nc3ccccc3nc2C(F)(F)F)cc1`: the outcome was “inactive; 0”.

For `O=C(NC(=S)N(Cc1ccccc1)Cc1ccccc1)c1ccccc1F`, the outcome is “inactive; 0”. For `CC(=O)c1cccc(NC(=S)NC(=O)c2cccc(C)c2)c1`, the outcome is “inactive; 0”.

On to `COc1ccc(C(=O)NNC(=S)NC(=O)c2ccco2)cc1`, for which the outcome is “inactive; 4”. For `C=CCNC(=S)Nc1nc2c(cc1C(=O)OCC)CCCC2`, the outcome was “active; 2”.

As for `Cc1ccc(C(=O)Nc2nc(-c3ccccc3)c(-c3ccccc3)o2)cc1`, the outcome was “inactive; 0”. In the case of `CCn1c(O)c(N=NC(=O)CNc2cccc(C)c2)c2ccccc21`, the outcome is “inactive; 0”.

For the compound `C=CCN(CC=C)C(=S)NC(=O)c1ccc([N+](=O)[O-])cc1`, the outcome was “inactive; 0”. On to `CC(=O)c1c(N2CCCC2)[nH]c(-c2ccccc2)nc1=S`, for which the outcome is “active; 2”.

As for `COc1ccc(/C=C2\SC(=O)NC2=S)cc1OC`, the outcome was “active; 2”. Under `CCC(Sc1ccc2nnc(-c3ccc(F)cc3)n2n1)C(=O)OC` (stereo not drawn) stands “inactive; 0”. Regarding `Cc1ccc(-n2ncc3c(SCc4ccccc4)ncnc32)cc1`, the outcome is “inactive; 0”. With `Cc1onc(-c2ccccc2)c1C(=O)NC(=S)Nc1sc2c(c1C#N)CCCC2`, the outcome was “inactive; 0”.

Consider `O=S(=O)(Nc1ccccc1N1CCCCC1)c1ccc(Cl)s1`, for which the outcome is “inactive; 0”. The same measure for `CCC(C)(C)NC(=O)C(c1ccc(F)cc1)N(Cc1ccco1)C(=O)c1cnccn1` (stereo not drawn): “inactive; 0”.

In the case of `O=C(NNC(=S)Nc1cccc2ccccc12)c1cccc(Br)c1`, the outcome was “inactive; 0”. In the case of `c1ccc(Cc2nnc(-c3ccccc3)o2)cc1`, the outcome is “active; -1”. For `O=c1c2cc(Br)ccc2nc(-c2cccc(C(F)(F)F)c2)n1O`, the outcome is “active; 1”. As for `COC(=O)c1ccccc1NC(=O)Nc1cnccn1`, the outcome was “inactive; 0”. Take `FC(F)(F)c1cccc(NC(=S)NC2CCCC2)c1`: the outcome was “active; -1”. The same measure for `O=C(COc1ccccc1Cl)NC(=S)N1CCc2ccccc21`: “inactive; 0”; for `Cc1cc(C)c2[nH]c(=S)cc(C)c2c1`: “inactive; 0”.

`Cc1ccc(CSc2ncnc3c2cnn3-c2ccc(C)cc2)cc1`: the outcome is “inactive; 0”. In the case of `O=C(NC(Nc1nc2ccc([N+](=O)[O-])cc2s1)(C(F)(F)F)C(F)(F)F)c1ccccc1`, the outcome is “inactive; 4”. As for `O=C(CCc1ccccc1)NNC(=S)NC(=O)c1ccc(Cl)cc1`, the outcome is “active; 1”. Regarding `Cc1ccc(/C=N/n2c(-c3cccs3)n[nH]c2=S)cc1`, the outcome is “inactive; 0”. Under `S=c1nc(-c2ccc(Br)cc2)oc2c1CCCC2` stands “inactive; 0”; under `CC(C)CNC(=S)NC(=O)c1ccc([N+](=O)[O-])cc1`, “inactive; 0”; under `CSc1nc(N2CCOCC2)c2c(c1C#N)CC(C)(C)OC2`, “inactive; 0”. For the compound `C=COCCNC(=O)Nc1ccc(Cl)c(Cl)c1`, the outcome is “inactive; 4”. Consider `CCCOC(=S)NC(=O)c1sc2ccccc2c1Cl`, for which the outcome was “inactive; 0”. As to `CC(Nc1ccc(Br)cn1)c1cc(Cl)ccc1O` (stereo not drawn), the outcome was “inactive; 0”. Take `Cc1ccccc1NC(=S)NC(=O)CCc1ccccc1`: the outcome is “inactive; 0”. For `O=C(NC(=S)Nc1ccccc1)c1csnn1`, the outcome was “inactive; 0”. With `O=C(Nc1nnc(-c2ccccc2Cl)o1)c1nc2ccccc2s1`, the outcome was “active; 1”. Under `Cc1ccc(NC(=S)NNc2ncc(C(F)(F)F)cc2Cl)c(C)c1` stands “inactive; 0”; under `O=C(NC(=S)N1CCCCC1)c1cccs1`, “inactive; 0”. Take `O=C(NC(=S)N1CCN(c2ccc(Cl)cc2[N+](=O)[O-])CC1)c1ccco1`: the outcome is “inactive; 0”.

Take `CC1Cc2ccccc2N1C(=S)NC(=O)c1ccc(Cl)cc1Cl` (stereo not drawn): the outcome is “inactive; 0”. The same measure for `Cc1ccccc1OCC(=O)NNC(=S)NC(=O)c1ccco1`: “active; 1”; for `Cc1cccc(N=C2NC(=O)/C(=C/C=C/c3ccco3)S2)c1C`: “inactive; 0”. Take `COc1ccc(CCNC(=O)CSc2nnc(-c3ccc(F)cc3)c3ccccc23)cc1OC`: the outcome was “inactive; 0”.
